From the EternaBench riboswitch data

System: MS2 coat protein
Assay: apparent Kd, MS2 coat protein; higher = weaker binding; RNA-MaP array; tryptophan 2.4 mM where present
Summary of the method: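 Green signal from SNAP-549-labelled MS2 coat protein was normalised to red-channel RNA signal and to the median Fmax of control clusters. The protein was titrated from 0.7 or 1.5 nM, doubling to 3 µM, without and then with constant ligand, over designs transcribed by stalled E. coli RNA polymerase on Illumina sequencing-chip clusters, in 100 mM Tris-HCl pH 7.5, 80 mM KCl, 4 mM MgCl2, BSA, DTT, yeast tRNA and Tween-20. The apparent Kd is the median of filtered per-cluster binding-curve fits.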

[1] = designed as: OFF switch for tryptophan, no ligand
[2] = ligand present: tryptophan, designed as: OFF switch for tryptophan
[3] = designed as: ON switch for tryptophan, no ligand
[4] = ligand present: tryptophan, designed as: ON switch for tryptophan

Sequence	apparent Kd [1]	apparent Kd [2]	apparent Kd [3]	apparent Kd [4]
UGAUACCAGUCGGCCGCCACUAUGCUAGAUACUAGCAAUAAAGGGCGACAUGAGGAUCACCCAUGUAGGACCGGGACUGGUAUCU	11.2 nM	14.8 nM		
AUAAAAGGGUUAUAUAGAUUUAGGUCCAGUCGAGGACCGGUACGGCCGCCACUCGUACUGAAAUACAUGAGGAUCACCCAUGUUA			21.8 nM	22.7 nM
UCUUUUUUCUUUUCUUCUUUCGGUUCUUUUCGAGGACCGGUACGGCCGCCACUCGAAACAUGAGGAUCACCCAUGUUUUGGUUUU	11.9 nM	17.5 nM		
AACAUGAGGAUCACCCAUGUCCUCGUGUUCCGAGGACCGGUACGGCCGCCACUCGGUCCUCGCGAGGAUGGUCAAAGACUAUCCA			97.4 nM	170 nM
CGACACAUGAGGAUCACCCAUGUAAUGACGCGAGGACCGGUACGGCCGCCACUCGCAUGCCAAUGAGCGCAUGCGGCCUGGGUAU	18.1 nM	14.5 nM		
CGAUAUGGGACGGCCGCCACUAUUAUGUAACAAAAUAAACAUGAGGAUCACCCAUGUACAUGGGAUAGGACCGGGUCCUAUAACG			32.4 nM	19.9 nM
GGUUACUCUACGGCCGCCACUGGGCAUGUAAAUAACAUGAGGAUCACCCAUGUGGAAUAAAAUUACAGGACCGGGUAGUGUAACC			254 nM	40.2 nM
GGGUGGUAGGCGGCCGCCACUGAUUUUCAUAUAUAUAUAACAUGAGGAUCACCCAUGUAGAUAUGCAGGACCGGGCCUGUUGUUU			36.5 nM	30.4 nM
UUUAAAUAGACGGCCGCCACUGGAAUUAAUACAUGAGGAUCACCCAUGUAGAGAGAAUAAUAAUACAGGACCGGGUCUUCAUGAA			31.4 nM	12.5 nM
AGAUUCGACACGGCCGCCACUCGUGCCGGAUUACCGAGUGUCGAACAUGAGGAUCACCCAUGUACGAGGACCGGGUGUUGAGUCU	37.7 nM	262 nM		
AAAUUAUAGGCGGCCGCCACUAGAGUUAGGCUUAUGUACUGGGUAACAUGAGGAUCACCCAUGUAUAGGACCGGGCCAUAAUAAA			53.5 nM	52.6 nM
GGAUUCAACUCGGCCGCCACUGGUGAUCCUAAUGUACAUGAGGAUCACCCAUGUACAUGAGAAUACAGGACCGGGAGAUAAGCAA			19.4 nM	13.9 nM
UCCUGCAGAGCGGCCGCCACUGUGUUGCGUGAGGAUGACCCAACAUGAGGAUCACCCAUGUUGUUUAGGACCGGGCUUGCCUCGA	13.4 nM	12.3 nM		
AACAUGAGGAUCACCCAUGUGUCCUCGAAACGAGGACCGGUACGGCCGCCACUCGAAAGGUGUUGACGAAAAGUCAGCACCAAAA	302 nM	930 nM		
AAACAUGAGGAUCACCCAUGUAUACUUAGACGAGGACCGGUACGGCCGCCACUCGAACUUCAAGAUUUGGCGGAAAAUGUAUGUA	11.3 nM	12.9 nM		
UAUAUAUAUCACUAACUGUUCUUGAGGUCUCGAGGACCGGUACGGCCGCCACUCGUGCCGCCUCACAUGAGGAUCACCCAUGUCC	53.7 nM	57 nM		

Sequence	apparent Kd [1]	apparent Kd [2]	apparent Kd [3]	apparent Kd [4]
CUCAUCCACGCGGCCGCCACUAUAUUGUGGUGUGAAUGUGUCGUAAUACAUGAGGAUCACCCAUGUAGGACCGGGCGUGGAUGAG	20.1 nM	32.9 nM		
ACCUCAUAGGCGGCCGCCACUGUAAUGACUACGUCAAACAUGAGGAUCACCCAUGUAGUCAAUCACAGGACCGGGUCAUGGGUAG			39.1 nM	23.9 nM
UACUUGCUGACGGCCGCCACUAGAACAUGAGGAUCACCCAUGUAAGUGGUUGGUUCAUGGGUGACUAGGACCGGGUCAGCAAGAU	32.3 nM	37.3 nM		
CUAGAUGGAAACGUCUGGACGCACAAGCGACGAGGACCGGUACGGCCGCCACUCGAAGAGUGGUGGACAUGAGGAUCACCCAUGU			53.8 nM	39.2 nM
UAUAUAUAUCACGAACUGUGGUGUAUGUCCCGAGGACCGGUACGGCCGCCACUCGCGUGGUUCCACAUGAGGAUCACCCAUGUUG	18.9 nM	22.7 nM		
AGUUUAGACACGGCCGCCACUCGUGACAGAUUUAGCAGUGGUCAACAUGAGGAUCACCCAUGUCUGAGGACCGGGUGUUGAGUUU	177 nM	631 nM		
CUGCUACAUACGGCCGCCACUUUAAACAUGAGGAUCACCCAUGUACGGAAGGGUGGUAAAUGUUAAAGGACCGGGUAUGUAGCAA	176 nM	45.1 nM		
AGCACUGUGACGGCCGCCACUACAUAUAGGGUGGUCAGGUUCAUAAUACAUGAGGAUCACCCAUGUAGGACCGGGUCUCAGUGCA	12.5 nM	14.4 nM		
UGCAUGAGGAUCGCCCGUGUCGAGCCGGUGCGAGGACCGGUACGGCCGCCACUCGAGACAUGAGGAUCACCCAUGUUGUGCGUGA	56.5 nM	91.4 nM		
GUAUUAACAAAAGUUGAUACAGUGGGUGAACGAGGACCGGUACGGCCGCCACUCGGACAUGAGGAUCACCCAUGUCCAUGUGAAA	17.2 nM	27.2 nM		
AGACUUCGCAUAGGAAAACUAUGUGAAGUCCGAGGACCGGUACGGCCGCCACUCGUCCUCAACAUGAGGAUCACCCAUGUAAUAA	21.5 nM	27.3 nM		
UCGAAUGCGGCGGCCGCCACUCGCGGAUAACGAUAGCUUAACAUGAGGAUCACCCAUGUGUCAUGGAGGACCGGGCCCAUACCGU			22.7 nM	21.1 nM
AUAAUAAUACAUGAGGAUCACCCAUGUAUGCGAGGACCGGUACGGCCGCCACUCGACCUCAUGCAUACAUGAGGAUCACCCAUGU			32.5 nM	62 nM
ACAUGAGGAUCACCCAUGUGAAGCAGGGUACGAGGACCGGUACGGCCGCCACUCGAGCAUUAUACCGAGUGAAUGGCAACGAUGU	15.7 nM	17 nM		
UAUCGAGGUACAUGAGGAUCACCCAUGUAUCGAGGACCGGUACGGCCGCCACUCGAUAAUGGCGGAUCGUUAGUCCUCUUCGAUA	10.7 nM	11.4 nM		
